Screens: PubChem BioAssay, Broad Institute
AF4-AF9 inh = MLL-AF4/AF9 protein interaction inhibition; P42568; AlphaScreen, biotin-AF4 peptide binding to FLAG-AF9; inhibition, % at 10 µM; 0.47% of 350,000 active;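 active = every replicate reaching a set inhibition limit, whatever the replicate mean, cut at about 25% in these data; inconclusive = mean inhibition reaches that limit but some replicates miss it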;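 note: 0% = plate neutral control median and 100% = total signal loss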
Target sequence (P42568 whole entry, looked up): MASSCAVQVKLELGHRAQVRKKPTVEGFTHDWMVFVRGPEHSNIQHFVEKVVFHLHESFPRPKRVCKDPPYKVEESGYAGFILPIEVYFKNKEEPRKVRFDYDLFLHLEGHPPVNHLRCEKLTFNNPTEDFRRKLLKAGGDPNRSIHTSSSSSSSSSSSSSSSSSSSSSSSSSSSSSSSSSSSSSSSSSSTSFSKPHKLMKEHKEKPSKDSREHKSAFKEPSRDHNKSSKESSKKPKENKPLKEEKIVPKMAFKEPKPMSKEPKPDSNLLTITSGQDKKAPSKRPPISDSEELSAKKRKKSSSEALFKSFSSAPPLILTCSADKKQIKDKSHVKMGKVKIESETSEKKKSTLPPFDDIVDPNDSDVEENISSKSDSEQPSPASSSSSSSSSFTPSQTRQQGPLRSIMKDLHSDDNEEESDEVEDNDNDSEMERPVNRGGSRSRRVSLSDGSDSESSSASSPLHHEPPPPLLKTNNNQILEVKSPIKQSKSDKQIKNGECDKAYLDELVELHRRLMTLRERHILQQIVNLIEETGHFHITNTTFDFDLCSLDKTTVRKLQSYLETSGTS
Glyco luc inh = blocks N-linked glycosylation in D54 reporter cells; D54 ERlucT glycosylation luciferase reporter, 24 h; percent of 100 nM tunicamycin response; reporter increase, % at 12.5 µM; 0.23% of 360,000 active; AID 588692;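 active = mean luciferase reporter signal, scaled so untreated is 0 and the glycosylation-blocking control 100, at or above a set limit in every replicate; inconclusive = mean reaches the limit but not every replicate does; inactive = mean below the limit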;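 note: luciferase carries N-glycosylation sites so blocking glycosylation raises the light; 0% = median of neutral control wells and 100% = median of 100 nM tunicamycin wells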
NSD2 inh = blocks human histone methyltransferase NSD2; 0.54% of 310,000 active; O96028; inhibition, % at 12.5 µM; NSD2 peptide methylation, AlphaScreen, 120 min; in the data active = inhibition above about 50%
RAD54 inh = blocks human RAD54 Holliday junction branch migration | Q92698 | FAM/BHQ fluorescence | inhibition, % at 10.4 µM | 0.14% of 360,000 active | AID 602329;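 active = mean normalized replicate activity at least 40 and at least half of replicates scoring 40 or more; inconclusive = only one of the two criteria met; inactive = mean below 40 and under half of replicates reaching 40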;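 note: 0% = median of neutral control wells and 100% = median of positive control wells; inhibitors cause a drop in the FAM fluorescence signal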
FN deposition inh = fibronectin deposition inhibition. AH1F fibroblasts, Alexa488-fibronectin deposition fluorescence, overnight. inhibition, % at 12.6 µM. 0.086% of 350,000 active. AID 743247;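 active = mean inhibition across replicates of 30% or more, regardless of how many single replicates reach that level; inconclusive = mean under 30% yet at least half of replicates reach 30%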;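 note: positive control wells lacked labelled fibronectin entirely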
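Material: AH1F fibroblast monolayer depositing Alexa488-labelled fibronectin into matrix / Amount: 10000 AH1F cells per well / Signal: fluorescence 485/525 nm / Medium: DMEM, 2% serum / Compound: single dose, pinned / Incubation: 1 h cell adhesion before compound, then overnight fibronectin incubation / Reagent: Alexa488-FN, 24 nM final / Read-out: inhibition of fibronectin deposition signal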
RAD52 inh = RAD52 (human) annealing inhibition. P43351. AID 651710. inhibition, % at 18.7 µM. 0.46% of 360,000 active. recombinant RAD52 DNA annealing, FRET fluorescence;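 active = every replicate showing at least 50% inhibition; inconclusive = mean inhibition at least 50% but not in every replicate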
DNA binder FP = DNA binding artifact in RAD52 counter-screen; shares compounds with RAD52 inh; Salmon sperm DNA/acridine orange FP displacement; AC50, µM; 8% of 1,000 active;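 active = fitted half-maximal concentration for signal loss at or below twice the highest dose tested, in every separate run, actives reach about 64 µM in these data; inconclusive = runs disagree, or flat partial signal loss, or poor fit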
AlphaScreen art = AlphaScreen assay artifact in NSD2 counter-screen. shares compounds with NSD2 inh. AlphaScreen artifact counterscreen, preloaded methylated H4 peptide. AC35, µM (top dose mostly 10 µM), for inactives: at the highest dose activity change, negative = signal loss. 9.4% of 1,500 active; call rule not given here
* marks the source's active call; other numbers are inactive results; i = inactive; ? = inconclusive; · = no result given; ! = not confirmed by another sample. Most compounds without a hit are left out; they make up all but 1.2% or so of the library.

SMILES	AF4-AF9 inh	Glyco luc inh	NSD2 inh	RAD54 inh	FN deposition inh	RAD52 inh	DNA binder FP	others
COc1ccc(C(=O)O)cc1S(=O)(=O)Nc1cc(S(=O)(=O)Nc2ccc(C)c(Cl)c2)ccc1Cl	·	·	2	·	·	·	·
COc1ccc(OC)c(N/C(N)=N/c2nc(C)cc(C)n2)c1	5	6	5	-4	-4	50*	i
CN(C)C=Nc1ccc2nc3c(cc2c1)[nH]c1ccccc13	11	1	-6	·	3	96*	23µM*
COc1ccc2c(c1OC)c(=O)n1c3ccc(OC(C)C(=O)NCCN4CCOCC4)cc3c3ccnc2c31 (centres undefined)	-1	13	·	97*	·	66*	?
CCNC(=O)C[C@H]1CC[C@@H](NS(=O)(=O)c2ccc(C)cc2)[C@@H](CO)O1	1	·	·	3	·	0	·
C[n+]1ccc(/C=C/c2ccccc2O)c2ccccc21	14	0	50*	·	·	54*	46µM*	AlphaScreen art=-6%
Cc1ccc2nc(N(CCCN(C)C)C(=O)CN3C(=O)c4ccccc4C3=O)sc2c1	19	0	5	·	6	62*	i
CCc1nc(N=C(N)N)nc2ccccc12	3	·	6	·	-9	63*	i
CCC(=O)N1[C@@H]2c3ccc(C4=CCCC4)c(=O)n3C[C@@H]2[C@@H](CO)[C@@H]1C(=O)NCc1ccccc1	1	·	·	10	·	-26	·
C[C@@H]1CN([C@H](C)CO)C(=O)c2cc(NC(=O)Nc3ccccc3)ccc2O[C@@H](C)CCCCO[C@@H]1CN(C)Cc1ccc2c(c1)OCO2	7	·	·	-6	4	41	·
CN1CCN(CCCC(=O)c2ccc(C3CCCC3)cc2)CC1	17	-3	5	·	2	68*	i
C[C@@H]1CCCCO[C@H](CN(C)Cc2ccc(C(F)(F)F)cc2)[C@H](C)CN([C@H](C)CO)C(=O)c2cc(NS(=O)(=O)c3ccc(F)cc3)ccc2O1	-1	·	·	4	-8	-18	·
CN1CCN(CCCN2c3ccccc3Sc3ccc(C(F)(F)F)cc32)CC1	27*!	-1	15	21	3	50*!	i
Cn1c(C(=O)NCCCN2CCCCCC2)cc2c(=O)n(C)c3ccccc3c21	9	6	·	44	-2	52*	i
Cc1ccc(C)n1-c1cc([N+](=O)[O-])ccc1-n1ccnc1	3	4	3	-5	-5	-16	·
C[C@@H]1CN([C@H](C)CO)C(=O)Cc2cc(NC(=O)Nc3ccc4c(c3)OCO4)ccc2O[C@@H]1CN(C)Cc1ccc(C(F)(F)F)cc1	1	·	·	1	·	-5	·
CCC[C@@H](CN1CCC[C@H]1CN1C(N)=NC[C@H]1CC(C)C)N1C[C@@H]([C@H](C)CC)N(CCc2ccc(Cl)c(Cl)c2)C1=N	25*	2	·	20	-7	51*	i
CCC[C@@H](CN1CCC[C@H]1CN1C(N)=NC[C@H]1CC(C)C)N1C[C@@H](Cc2ccccc2)N(CCc2ccc(Cl)c(Cl)c2)C1=N	33*	4	·	17	6	65*	i
Cn1nc(C(F)(F)F)c(/C=N/OC(=O)c2ccc(Cl)cc2)c1Cl	·	0	-2	-6	5	·	·
CCCCOc1ccc(-c2ncc(N)cn2)cc1	1	0	60*	-3	-4	0	·	AlphaScreen art=-2%
CC(C)Cn1c(N)c(C(=O)COC(=O)c2ccc(O)cc2)c(=O)n(C)c1=O	-7	2	0	·	1	-41	·
O=C(Nc1ccc(N2CCCC2)cc1)c1cccc(-c2cc3ccccc3oc2=O)c1	14	-4	-1	2	-6	58*	i
CN1CCN(c2ccc(NC(=O)c3cc(S(N)(=O)=O)ccc3N3CCOCC3)cc2)CC1	10	0	13	19	11	72*	i
C[C@@H]1CN([C@@H](C)CO)C(=O)c2cc(NC(=O)Nc3cccc4ccccc34)ccc2O[C@@H]1CN(C)Cc1ccc(Oc2ccccc2)cc1	4	·	·	12	·	-20	·
CC1(C)C[C@@H]2C[C@@](C)(CN2C(=O)c2ccccc2)C1	0	-1	-1	-6	-3	6	·
SMILES	AF4-AF9 inh	Glyco luc inh	NSD2 inh	RAD54 inh	FN deposition inh	RAD52 inh	DNA binder FP	others
Cc1ccc(NS(=O)(=O)c2ccc3c(c2)n(C)c(=O)n3C)c(C)c1	0	10	0	5	8	-3	·
CC(=O)N1CCN(c2ccc(N)cc2)CC1	-4	2	·	7	9	58*	i
COc1ccc(/C=N/Nc2cc(N3CCCC3)nc(N3CCCC3)n2)cc1	12	-7	102*	7	17	73*	i	AlphaScreen art=-9%
CC(=O)c1c(C)[nH]c(C(=O)CSc2nnc(-c3cccs3)n2Cc2ccccc2)c1C	·	-3	-1	·	-13	·	·
Cc1ccc(S(=O)(=O)N(C)C[C@H]2OCCCC[C@@H](C)Oc3ccc(NS(=O)(=O)c4cn(C)cn4)cc3C(=O)N([C@@H](C)CO)C[C@@H]2C)cc1	3	·	·	-7	-3	19	·
CN1CCN(C2Cc3cc(Cl)ccc3Sc3cc(F)ccc32)CC1 (centres undefined)	17	-6	16	·	2	54*	i
CC(Sc1nnc(NC(=O)c2cc3ccccc3oc2=O)s1)c1ccccc1 (centres undefined)	0	3	·	7	-16	53*	i
CC(=O)OC1C([N+]2(C)CCCCC2)C[C@H]2C3CC[C@H]4C[C@H](OC(C)=O)C([N+]5(C)CCCCC5)CC4(C)[C@H]3CCC12C (some centres undefined)	-3	1	·	-13	-2	50*	i
C[C@@H]1CN([C@H](C)CO)S(=O)(=O)c2ccc(C#CC3CC3)cc2O[C@@H]1CN(C)C(=O)c1cnccn1	3	·	·	-3	·	13	·
NCC[C@H](O)C(=O)N[C@@H]1C[C@H](N)[C@@H](O[C@H]2O[C@H](CN)[C@@H](O)[C@H](O)[C@H]2O)[C@H](O)[C@H]1O[C@H]1O[C@H](CO)[C@@H](O)[C@H](N)[C@H]1O	62*	1	·	100*	-4	57*	i
O=C1C(Cl)=C(Nc2ccc(O)cc2)C(=O)c2ccccc21	21	-1	3	·	20	-5	·
CCN(CC)CCNc1ncnc2c1sc1nc(N3CCCC3)c3c(c12)CC(C)(C)OC3	12	-11	80*	·	13	79*	i	AlphaScreen art=-15%
Cc1cc(C(=O)N2CCN(C(c3ccccc3)c3ccccc3)CC2)no1	·	-3	6	·	·	·	·
CCCc1cn(CC[C@H]2CC[C@@H](NC(=O)Cc3cccnc3)[C@H](CO)O2)nn1	-1	·	·	-1	0	9	·
CC[C@@]12C(=O)N(c3cccc(F)c3)C(=O)N1[C@H](c1cccc(C)c1)[C@@H]1C(=O)N(Cc3ccccc3)C(=O)[C@@H]12	-1	7	·	-12	-3	-25	·
CC[C@@H](C)[C@@H]1CN([C@@H](CN2CCC[C@H]2CN2C(N)=NC[C@H]2CC(C)C)C(C)C)C(=N)N1CCc1ccc(Cl)c(Cl)c1	20	-3	·	14	2	50*	i
Cc1cc(C(C)(C)CC(C)(C)C)ccc1OCCOCC[N+](C)(C)Cc1ccccc1	22	?	·	33	-1	91*	?
